Converted amounts (≈) assume the structure as drawn. The source made the active and inactive calls. The rule behind the calls is not given here.
What was measured:
A549 = assay: Cytotoxicity against human A549 cells after 72 hrs by sulforhodamine B assay; assay type: functional, cell-based; conditions: A549, 72 h
Outline: (§1)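 Cells seeded at 3 × 10^4 cells/mL and exposed to a range of compound concentrations at 37 °C, 5% CO2, for 72 h. Fixed with 10% TCA for 1 h, stained with 0.4% SRB in 1% acetic acid, dye dissolved in 10 mM Tris pH 10.0. Survival expressed relative to solvent control; IC50 by nonlinear regression. Etoposide positive control.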

K562 = assay: Cytotoxicity against human K562 cells after 72 hrs by sulforhodamine B assay; assay type: functional, cell-based; conditions: K562, 72 h; outline: as §1
HCT-116 = assay: Cytotoxicity against human HCT116 cells after 72 hrs by sulforhodamine B assay; assay type: functional, cell-based; conditions: HCT-116, 72 h; outline: as §1
[1] = Cytotoxicity against human SKHEP1 cells after 72 hrs by sulforhodamine B assay; assay type: functional, cell-based; conditions: SK-HEP1, 72 h; outline: as §1
[2] = Cytotoxicity against human SNU638 cells after 72 hrs by sulforhodamine B assay; assay type: functional, cell-based; conditions: SNU-638, 72 h; outline: as §1
MDA-MB-231 = assay: Cytotoxicity against human MDA-MB-231 cells after 72 hrs by sulforhodamine B assay; assay type: functional, cell-based; conditions: MDA-MB-231, 72 h; outline: as §1
[3] = Inhibition of Staphylococcus aureus ATCC 6538p sortase A delta24 mutant using H2N-Abz-LPXTG-Dap(Dnp)-NH2 fluorescent substrate incubated for 1 hr by fluorescence based assay
Outline: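 Recombinant SrtAΔ24 (24 μg), srtA gene from S. aureus ATCC 6538p. Buffer 50 mM Tris-HCl, 150 mM NaCl, pH 7.5, 5 mM CaCl2, with 1 μg Abz-LPXTG-Dap(Dnp) peptide, 1 mM pentaglycine and compound at several concentrations (0.5% DMSO final). 1 h at 37 °C. Fluorescence read at excitation 317 nm, emission 420 nm. p-Hydroxymercuribenzoic acid positive control.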

Kocuria rhizophila = assay: Antibacterial activity against Kocuria rhizophila NBRC 12708 incubated for 12 hrs at 37 degC; assay type: functional; conditions: NBRC 12708, 12 h
Outline: (§2)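 Bacteria grown overnight in LB broth at 37 °C, centrifuged and washed twice in sterile water. DMSO compound stocks serially 2-fold diluted in Plate Count Broth over 50 to 0.8 μg/mL. Inoculum 5 × 10^5 cfu/mL final, 12 h at 37 °C. MIC taken as lowest concentration with no visible growth. Ampicillin reference.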

Staphylococcus aureus = assay: Antibacterial activity against Staphylococcus aureus ATCC 25923 incubated for 12 hrs at 37 degC; assay type: functional; conditions: ATCC 25923, 12 h; outline: as §2
Salmonella enterica = assay: Antibacterial activity against Salmonella enterica ATCC 14028 incubated for 12 hrs at 37 degC; assay type: functional; conditions: ATCC 14028, 12 h; outline: as §2
Proteus hauseri = assay: Antibacterial activity against Proteus hauseri NBRC 3851 incubated for 12 hrs at 37 degC; assay type: functional; conditions: NBRC 3851, 12 h; outline: as §2
Bacillus subtilis = assay: Antibacterial activity against Bacillus subtilis ATCC 6633 incubated for 12 hrs at 37 degC; assay type: functional; conditions: ATCC 6633, 12 h; outline: as §2
Candida albicans = assay: Antifungal activity against Candida albicans ATCC 10231; assay type: functional
Outline: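 C. albicans grown in YPD medium for 48 h at 28 °C, centrifuged and washed twice with sterile water. Cells (5 × 10^4 cells/mL) in potato dextrose broth with test compound in DMSO (0.5% final). DMSO solvent control; amphotericin B positive control.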

Aspergillus fumigatus = assay: Antifungal activity against Aspergillus fumigatus HIC 6094; assay type: functional
Outline: (§3)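 Fungi grown on potato dextrose agar for 2 weeks at 28 °C. Spores harvested, washed twice and suspended at 5 × 10^5 spores/mL, then diluted into potato dextrose broth (5 × 10^4 cells/mL) with test compound in DMSO (0.5% final). DMSO solvent control; amphotericin B positive control.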

Trichophyton rubrum = assay: Antifungal activity against Trichophyton rubrum NBRC 9185; assay type: functional, organism-based; outline: as §3
[4] = tested on: Trichophyton mentagrophytes; assay: Antifungal activity against Trichophyton mentagrophytes IFM 40996; assay type: functional, organism-based; outline: as §3

Compound	IC50 (A549) [µM]	IC50 (K562) [µM]	IC50 (HCT-116) [µM]	IC50 [1] [µM]	IC50 [2] [µM]	IC50 (MDA-MB-231) [µM]	IC50 [3] [µM]	MIC (Kocuria rhizophila)	MIC (Staphylococcus aureus)	MIC (Salmonella enterica)	MIC (Proteus hauseri)	MIC (Bacillus subtilis)	MIC (Candida albicans)	MIC (Aspergillus fumigatus)	MIC (Trichophyton rubrum)	MIC [4]
COc1cc([C@@H]2c3cc4c(cc3[C@@H](O[C@@H]3O[C@@H]5CO[C@@H](C)O[C@H]5[C@H](O)[C@H]3O)[C@H]3COC(=O)[C@H]23)OCO4)cc(OC)c1O [ETOPOSIDE]	0.8	3.1	1.9	1.1	0.5	10.6										
Para-Hydroxymercuribenzoic acid							104									
CC1(C)S[C@@H]2[C@H](NC(=O)[C@H](N)c3ccccc3)C(=O)N2[C@H]1C(=O)O [AMPICILLIN]								0.6 µM	4.5 µM	4.5 µM	< 0.6 µM	1.1 µM				
COc1ccc2oc3c(O)c4c(c(O)c3c(=O)c2c1O)-c1c(cc(CC(C)=O)c(C(=O)N[C@@](C)(CO)C(=O)O)c1O)CC4	1.7	> 100	0.9	1.9	0.8	1.2	43.2	10.5 µM	10.5 µM	0.7 µM	21.1 µM	0.7 µM	21.1 µM (≈ 12.5 µg/mL)	84.3 µM (≈ 50 µg/mL)		
CC(=O)Cc1cc(O)c2c(c1)CCc1c-2cc2c(c1O)C(=O)c1c(O)cc(O)cc1C2=O	> 100	18.3	> 100	> 100	> 100	> 100		> 100 mg/L	> 100 mg/L	> 100 mg/L	> 100 mg/L	> 100 mg/L	inactive	inactive	inactive	inactive
